Assay results from ChEMBL document CHEMBL1137146, “Thiourea inhibitors of herpesviruses. Part 3: Inhibitors of varicella zoster virus” (Bioorg Med Chem Lett, 2004).

System: Human alphaherpesvirus 3
Experiment: inhibitory concentration against Varicella zoster virus
Assay type: functional, organism-based
Procedure, shortened: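 Compounds serially diluted and tested in duplicate against VZV. IC50 obtained by curve fitting with a sigmoidal Hill slope (0–100) model. The rest of the assay procedure follows earlier published work and is not given here.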

SMILES | IC50 (Human alphaherpesvirus 3) | IC50
CC(/N=C(\S)Nc1ccc(NC(=O)c2ccccc2F)cc1)c1c[nH]c2ccccc12 (stereo not drawn) | 9480 nM | 
CCOc1cc(N/C(S)=N/C(C)c2ccc(F)cc2)ccc1NC(=O)c1ccccc1F (stereo not drawn) | 570 nM | 
Cc1cc(N/C(S)=N/C(C)c2ccc(F)cc2)ccc1NC(=O)c1ccccc1F (stereo not drawn) | 120 nM | 
CC(/N=C(\S)Nc1cc(Br)c(NC(=O)c2ccccc2F)c(Br)c1)c1ccc(F)cc1 (stereo not drawn) | 70 nM | 
CC(/N=C(\S)Nc1ccc(NC(=O)c2ccccc2F)cc1)c1ccc2ccccc2c1 (stereo not drawn) | 4510 nM | 
COc1ccccc1C(=O)Nc1ccc(N/C(S)=N/C(C)c2ccc(F)cc2)cc1 (stereo not drawn) | 190 nM | 
CC(/N=C(\S)Nc1ccc(NC(=O)c2ccccc2F)cc1)c1cc2ccccc2o1 (stereo not drawn) | 180 nM | 
CCC(/N=C(\S)Nc1ccc(NC(=O)c2ccccc2F)cc1)c1ccc(F)cc1 (stereo not drawn) | > 17600 nM | 
CC(/N=C(\S)Nc1ccc(NC(=O)c2cc3ccccc3cn2)cc1)c1ccc(F)cc1 (stereo not drawn) | 180 nM | 
CC(C)(/N=C(\S)Nc1ccc(NC(=O)c2ccccc2F)cc1)c1ccccc1 | 9700 nM | 
CC(/N=C(\S)Nc1ccc(NC(=O)c2ccccc2F)cc1)c1csc2ccccc12 (stereo not drawn) | 3560 nM | 
CC(/N=C(\S)Nc1ccc(NC(=O)c2ccccc2F)c(C(F)(F)F)c1)c1ccc(F)cc1 (stereo not drawn) | 60 nM | 
CC(/N=C(\S)Nc1ccc(NC(=O)c2ccccc2F)cc1)c1ccc(F)cc1 (stereo not drawn) | 600 nM | 
CC(/N=C(\S)Nc1ccc(NC(=O)c2ccccc2F)cc1Cl)c1ccc(F)cc1 (stereo not drawn) | 1370 nM | 
C[C@@H](NC(=S)Nc1ccc(NC(=O)c2ccccc2F)cc1)c1ccccc1 (stereo in doubt; 9) |  | 700 nM
COc1cc(NC(=O)c2ccccc2F)ccc1/N=C(\S)NC(C)c1ccc(F)cc1 (stereo not drawn) | 1540 nM | 
CC(/N=C(\S)Nc1ccc(NC(=O)c2ccc3ccccc3n2)cc1)c1ccc(F)cc1 (stereo not drawn) | 90 nM | 

SMILES | IC50 (Human alphaherpesvirus 3) | IC50
CC(/N=C(\S)Nc1ccc(NC(=O)c2ccccc2F)c(C#N)c1)c1ccc(F)cc1 (stereo not drawn) | 110 nM | 
CC(NC(=O)Nc1ccc(NC(=O)c2ccccc2F)c(C#N)c1)c1cc2ccccc2o1 (stereo not drawn) | 110 nM | 
CC(NC(=O)Nc1ccc(NC(=O)c2ccccc2F)c(C#N)c1)c1ccc(F)cc1 (stereo not drawn) | 30 nM | 
CC(NC(=S)Nc1ccc(NC(=O)c2ccccc2F)cc1)c1ccccc1 (stereo not drawn) | 1300 nM | 
C[C@@H](NC(=S)Nc1ccc(NC(=O)c2ccccc2F)cc1)c1ccc(Br)cc1 (stereo in doubt; 12) |  | 49100 nM
CC(/N=C(\S)Nc1ccc(NC(=O)c2ccccc2F)c(C#N)c1)c1cc2ccccc2o1 (stereo not drawn) | 110 nM | 
CC(/N=C(\S)Nc1ccc(NC(=O)c2ccccc2F)cc1)c1ccc(Cl)cc1 (stereo not drawn) | 210 nM | 
Cc1cc(NC(=O)c2ccccc2F)ccc1N/C(S)=N/C(C)c1ccc(F)cc1 (stereo not drawn) | 990 nM | 
CC(/N=C(\S)Nc1ccc(NC(=O)c2ccccc2F)cc1)c1ccc(C#N)cc1 (stereo not drawn) | 960 nM | 
C[C@@H](NC(=S)Nc1ccc(NC(=O)c2ccccc2F)cc1)c1ccc(Br)cc1 (stereo in doubt; 11) |  | 130 nM
CC(/N=C(\S)Nc1ccc(-c2cc(-c3ccnc4ccccc34)no2)cc1)c1ccc(F)cc1 (stereo not drawn) | 190 nM | 
COc1cc(N/C(S)=N/C(C)c2ccc(F)cc2)ccc1NC(=O)c1ccccc1F (stereo not drawn) | 90 nM | 
CC(NC(=S)Nc1ccc(NC(=O)c2ccccc2F)cc1)c1ccc(Br)cc1 (stereo not drawn) | 420 nM | 
O=C(Nc1ccc(N/C(S)=N/Cc2ccccc2)cc1)c1ccccc1F | > 26300 nM | 
CC(/N=C(\S)Nc1ccc(-c2cc(Cc3ccccc3)no2)cc1)c1ccc(F)cc1 (stereo not drawn) | 190 nM | 
C[C@@H](NC(=S)Nc1ccc(NC(=O)c2ccccc2F)cc1)c1ccccc1 (stereo in doubt; 10) |  | > 19100 nM
